Assay results published in ChEMBL document CHEMBL3779838, “Inhibitory effect of flavonoids on human glutaminyl cyclase” (Bioorg Med Chem, 2016).

What was measured:
[1] = biological target: T1, Glutaminyl-peptide cyclotransferase (Homo sapiens, UniProt Q16769); test: Inhibition of human recombinant glutaminyl cyclase expressed in Escherichia coli using H-Gln-Gln-H substrate measured for 15 mins by spectrophotometry
In short: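 Recombinant hQC expressed in E. coli is tested in a glutamic acid dehydrogenase-coupled reaction: 0–4 mM H-Gln-Gln-H, 30 units/ml GDH, 0.5 mM NADH/H+, 15 mM α-ketoglutaric acid, 0.05 M Tris–HCl pH 8.0. Inhibitor is added at several concentrations with the enzyme to start the reaction, and A340 loss is read over 15 min. IC50 is read graphically from log concentration vs % inhibition. Triplicate.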
Target sequence in this assay (Q16769 whole entry): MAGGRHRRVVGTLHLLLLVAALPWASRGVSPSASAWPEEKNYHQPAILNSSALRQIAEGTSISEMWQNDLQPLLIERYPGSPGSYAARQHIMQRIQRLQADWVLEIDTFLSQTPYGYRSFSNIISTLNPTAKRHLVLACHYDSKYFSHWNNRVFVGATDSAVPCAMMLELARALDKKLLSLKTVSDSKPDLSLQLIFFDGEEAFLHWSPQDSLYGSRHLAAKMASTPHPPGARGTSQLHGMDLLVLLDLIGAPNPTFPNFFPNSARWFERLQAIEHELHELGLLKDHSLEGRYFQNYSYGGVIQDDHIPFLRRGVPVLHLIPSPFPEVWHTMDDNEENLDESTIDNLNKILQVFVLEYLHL

[2] = biological target: T1, Glutaminyl-peptide cyclotransferase; test: Inhibition of human recombinant glutaminyl cyclase expressed in Escherichia coli at 100 uM using H-Gln-Gln-H substrate measured for 15 mins by spectrophotometry relative to control
Target sequence in this assay (Q16769 29-361 limits assumed): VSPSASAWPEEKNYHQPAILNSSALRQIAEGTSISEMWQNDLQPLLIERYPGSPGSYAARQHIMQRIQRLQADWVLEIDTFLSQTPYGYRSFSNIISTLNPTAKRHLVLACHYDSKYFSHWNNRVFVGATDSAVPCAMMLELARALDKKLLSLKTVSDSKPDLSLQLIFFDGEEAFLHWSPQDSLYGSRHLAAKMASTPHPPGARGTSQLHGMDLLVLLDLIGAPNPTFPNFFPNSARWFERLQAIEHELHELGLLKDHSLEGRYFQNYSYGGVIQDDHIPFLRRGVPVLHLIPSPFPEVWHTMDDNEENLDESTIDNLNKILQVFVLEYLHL

IC50 [1]	inhibition [2]	SMILES
45.2 µM	71.8%	O=c1cc(-c2ccc(O)cc2)oc2cc(O)ccc12
–	71.7%	COc1ccc(-c2cc(=O)c3c(O)cc(O)cc3o2)c(OC)c1
–	75.2%	COc1ccc(-c2cc(=O)c3ccc(O)cc3o2)cc1
–	75.2%	O=c1cc(-c2ccc(O)cc2)oc2cc(O)cc(O)c12
